Results from ChEMBL document CHEMBL4017507 (J Med Chem, 2017).

Experiments:
Human betaherpesvirus 5 [1] = test: Antiviral activity against human cytomegalovirus AD-169 infected in human HEL cells assessed as inhibition of virus-induced cytopathic effect; assay type: functional, cell-based; conditions: Human betaherpesvirus 5, AD-169, HEL
Procedure, shortened: (§1)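 Confluent HEL fibroblast monolayers were inoculated in 96-well plates with 100 CCID50 of virus in the presence of serially varied compound concentrations. Cytopathicity was scored once untreated infected controls reached full CPE.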

[2] = system: Human immunodeficiency virus 1; test: Antiviral activity against HIV1 X4LAI.04 infected in human MT4 cells assessed as decrease in viral replication by p24gag-based luminex assay; assay type: functional, cell-based; conditions: Human immunodeficiency virus 1, X4LAI.04, MT4
Procedure, shortened: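 10^6 MT-4 cells were infected with HIV-1 X4LAI.04 (7 ng p24) for 2 h at 37 °C, then washed with PBS and resuspended. Compounds were added and cultures were kept 3 days at 37 °C. Supernatant p24 was measured by bead-based Luminex. Inhibition was calculated as (1 − p24 treated/p24 untreated) × 100, and EC50 was derived from it.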

MT4 = test: Cytotoxicity against human MT4 cells assessed as reduction in cell viability by cell counting method; assay type: cell-based
Procedure, shortened: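 MT-4 cultures, untreated or treated, were assessed with an automated cell counter using propidium iodide staining to enumerate total and dead cells.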

CCRF-CEM = test: Cytostatic activity human CEM cells assessed as reduction in cell viability after 72 hrs by cell counting method; assay type: cell-based; conditions: ccrf-cem, 72 h
Procedure, shortened: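 (5–7.5) × 10^? CEM cells per well were grown with compound for 72 h at 37 °C under humidified CO2. Cells were counted in a Coulter counter.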

[3] = system: Human immunodeficiency virus 1; test: Antiviral activity against HIV1 X4LAI.04 infected in human tonsillar tissues assessed as inhibition of virus-induced cytopathic effect by p24gag-based luminex assay; assay type: functional; conditions: Human immunodeficiency virus 1, X4LAI.04
Procedure, shortened: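 Tonsillectomy tissue blocks of 2–3 mm³ were cultured on collagen sponge gels at the air–liquid interface, 27 blocks per donor per condition. Blocks were pretreated with compound overnight, infected with HIV-1 X4LAI.04 and cultured 12 days, with drug replenished at each medium change every 3 days. Medium p24 was measured by Luminex. Inhibition was calculated against untreated tissue, and EC50 was derived from it.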

Human alphaherpesvirus 1 [4] = test: Antiviral activity against Herpes simplex virus 1 KOS infected in human HEL cells assessed as inhibition of virus-induced cytopathic effect; assay type: functional, cell-based; conditions: Human alphaherpesvirus 1, KOS; procedure, shortened: as §1
Human alphaherpesvirus 2 = test: Antiviral activity against Herpes simplex virus 2 G infected in human HEL cells assessed as inhibition of virus-induced cytopathic effect; assay type: functional, cell-based; conditions: Human alphaherpesvirus 2, strain G; procedure, shortened: as §1
Human alphaherpesvirus 1 [5] = test: Antiviral activity against ACV-resistant thymidine kinase deficient Herpes simplex virus 1 KOS infected in human HEL cells assessed as inhibition of virus-induced cytopathic effect; assay type: functional, cell-based; conditions: Human alphaherpesvirus 1, KOS; procedure, shortened: as §1
[6] = Cytotoxicity against human HEL cells assessed as alteration to cell morphology by microscopic analysis; assay type: cell-based
Procedure, shortened: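 Minimal cytotoxic concentration is the compound concentration giving a microscopically visible alteration of HEL cell morphology, scored in the antiviral assay cultures.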

Human betaherpesvirus 5 [7] = test: Antiviral activity against human cytomegalovirus Davis infected in human HEL cells assessed as inhibition of virus-induced cytopathic effect; assay type: functional, cell-based; conditions: Human betaherpesvirus 5, Davis; procedure, shortened: as §1
Human alphaherpesvirus 3 [8] = test: Antiviral activity against Varicella-Zoster virus OKA infected in human HEL cells assessed as inhibition of virus-induced cytopathic effect; assay type: functional, cell-based; conditions: Human alphaherpesvirus 3, strain Oka vaccine
Procedure, shortened: (§2)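 Confluent HEL fibroblast cultures were inoculated with 20 PFU of VZV in the presence of varying compound concentrations. Plaque formation was recorded once untreated infected controls reached completion.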

Human alphaherpesvirus 3 [9] = test: Antiviral activity against thymidine kinase deficient Varicella-Zoster virus 07-1 infected in human HEL cells assessed as inhibition of virus-induced cytopathic effect; assay type: functional, cell-based; conditions: Human alphaherpesvirus 3, 07-1, HEL; procedure, shortened: as §2
HEL = test: Cytotoxicity against human HEL cells assessed as cell growth inhibition by cell counting method; assay type: cell-based
[10] = Drug metabolism assessed as carboxypeptidase Y (unknown origin)-mediated metabolite 81 peak formation measured with in 30 mins by [31P]-NMR spectroscopic analysis; assay type: ADME; conditions: human, 0.5 h
[11] = Prodrug activation assessed as carboxypeptidase Y (unknown origin)-mediated 2-{5-[2-(2-Amino-6-chloro-purin-9-yl)-ethyl]-2-oxo-2lambda(5)-[1,3,2]dioxaphosphinan-2-ylamino}-propionic acid anion peak formation measured with in 1 hr by [31P]-NMR spectroscopic analysis; conditions: human
[12] = Prodrug activation assessed as carboxypeptidase Y (unknown origin)-mediated 2-((4-(2-amino-6-chloro-9H-purin-9-yl)-2-(hydroxymethyl)butoxy)oxidophosphorylamino)propanoate peak formation measured after […] by [31P]-NMR spectroscopic analysis; conditions: human
[13] = Prodrug activation assessed as carboxypeptidase Y (unknown origin)-mediated 2-((4-(2-amino-6-chloro-9H-purin-9-yl)-2-(hydroxymethyl)butoxy)oxidophosphorylamino)propanoate formation measured after 8 hrs by [31P]-NMR spectroscopic analysis; conditions: human
[14] = Prodrug activation assessed as carboxypeptidase Y (unknown origin)-mediated 2-((4-(2-amino-6-chloro-9H-purin-9-yl)-2-(hydroxymethyl)butoxy)oxidophosphorylamino)propanoate formation by mass spectroscopic analysis; conditions: human
[15] = Drug metabolism assessed as carboxypeptidase Y (unknown origin)-mediated metabolite 81 formation measured after 2 hrs by [31P]-NMR spectroscopic analysis; assay type: ADME; conditions: human
[16] = Drug metabolism assessed as carboxypeptidase Y (unknown origin)-mediated metabolite 79 formation measured after 2 hrs by [31P]-NMR spectroscopic analysis; assay type: ADME; conditions: human
[17] = Drug metabolism assessed as carboxypeptidase Y (unknown origin)-mediated metabolite 79 formation measured after 14 hrs by [31P]-NMR spectroscopic analysis; assay type: ADME; conditions: human
[18] = Drug metabolism assessed as carboxypeptidase Y (unknown origin)-mediated metabolite 81 peak measured after 14 hrs by [31P]-NMR spectroscopic analysis; assay type: ADME; conditions: human

Row | Compound | EC50 (Human betaherpesvirus 5 [1]) | EC50 [2] | IC50 (MT4) | CC50 (CCRF-CEM) | EC50 [3] | EC50 (Human alphaherpesvirus 1 [4]) | EC50 (Human alphaherpesvirus 2) | EC50 (Human alphaherpesvirus 1 [5]) | MCC [6] | EC50 (Human betaherpesvirus 5 [7]) | EC50 (Human alphaherpesvirus 3 [8]) | EC50 (Human alphaherpesvirus 3 [9]) | CC50 (HEL) | also measured
1 | C[C@H](NP(=O)(OCC(CO)CCn1cnc2c(Cl)nc(N)nc21)Oc1ccccc1)C(=O)OCc1ccccc1 (mixture of isomers) | > 100 µM | 1 µM | 20 µM | 33 µM | 4 µM | > 100 µM | > 100 µM | > 100 µM | > 100 µM | > 100 µM | 37.3 µM | 42.9 µM | 39 µM | Drug metabolism [10]: Metabolite_Detected
2 | C[C@H](NP1(=O)OCC(OCn2cnc3c(Cl)nc(N)nc32)CO1)C(=O)OCc1ccccc1 (some centres undefined) |  | 85 µM | 150 µM | 165 µM | 9 µM | > 100 µM | > 100 µM | > 100 µM | > 100 µM |  |  |  |  | Drug metabolism [11]: Metabolite_Detected; Drug metabolism [12]: Metabolite_Detected; Drug metabolism [13]: Metabolite_Detected; Drug metabolism [14]: Metabolite_Detected
3 | CCCOC(=O)[C@H](C)NP(=O)(OCC(CO)CCn1cnc2c(OC)nc(N)nc21)Oc1cccc2ccccc12 (some centres undefined) | 32 µM | 11 µM | 13 µM | 17 µM |  | 14 µM | 15 µM | ≥ 20 µM | 50 to 100 µM | 50 µM | 3.7 µM | 9.1 µM | 14.4 µM | Drug metabolism [15]: Metabolite_Detected; Drug metabolism [16]: Metabolite_Detected
4 | CCCOC(=O)[C@H](C)NP(=O)(OCC(CCn1cnc2c(OC)nc(N)nc21)COP(=O)(N[C@@H](C)C(=O)OCCC)Oc1cccc2ccccc12)Oc1cccc2ccccc12 (some centres undefined) | 32 µM | 9.7 µM | 20 µM | 6.8 µM |  | > 100 µM | > 100 µM | > 100 µM | 50 to 100 µM | 40 µM | 6.1 µM | 8.1 µM | 4.9 µM | Drug metabolism [17]: Metabolite_Detected; Drug metabolism [18]: Metabolite_Detected
